Laboratory results as given in ChEMBL document CHEMBL3632581, “Dimers of Melampomagnolide B Exhibit Potent Anticancer Activity against Hematological and Solid Tumor Cells” (J Med Chem, 2015).

What was measured:
Type in all cases: functional
[1] = Cytotoxicity against rat 9LSF cells at 10 uM after 48 hrs by colony formation assay relative to DMAPT
Summary of the method: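 9L-SF rat gliosarcoma cells in DMEM/F12 with 10% iron-supplemented calf serum were treated at 50% confluence for 48 h (0.3-20 μM; DMSO <0.1%, DMAPT in saline). Cells were rinsed, trypsinized, counted and seeded for colonies, with irradiated feeders when seeding was below 2,000 cells/cm2. Survival was normalized to control plating efficiency and compared with DMAPT at 10 μM. Treatments in triplicate.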

HOP-62 = experiment: Cytotoxicity against human HOP62 cells after 48 hrs by SRB assay; conditions: HOP-62, 48 h; for CC50: read-out: LC50 (the source's name)
Summary of the method: (§1)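 NCI-60 five-dose screen at 10−8 to 10−4 M. Cells were plated at 5,000–40,000/well in RPMI 1640 with 5% FBS and 2 mM L-glutamine, then preincubated 24 h, and time-zero plates were TCA-fixed. Compound was added from DMSO stocks and exposed 48 h at 37 °C. Cells were TCA-fixed, SRB-stained, and read at 515 nm. LC50 is the concentration halving the cell population through cell death.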

SNB-19 = experiment: Cytotoxicity against human SNB19 cells after 48 hrs by SRB assay; conditions: SNB-19, 48 h; summary of the method: as §1

Row | SMILES | fold change (FC) [1] | GI50 (HOP-62) [µM] | CC50 (HOP-62) [µM] | GI50 (SNB-19) [µM] | CC50 (SNB-19; read-out: LC50 (the source's name)) [µM]
1 | C=C1C(=O)O[C@H]2[C@H]1CC/C(COC(=O)NCCCCCCCCNC(=O)OC/C1=C/CC[C@@]3(C)O[C@H]3[C@H]3OC(=O)C(=C)[C@@H]3CC1)=C\CC[C@@]1(C)O[C@@H]21 | 303 | 1.53 | 7.95 | – | –
2 | C=C1C(=O)O[C@H]2[C@H]1CC/C(COC(=O)NCCCCCNC(=O)OC/C1=C/CC[C@@]3(C)O[C@H]3[C@H]3OC(=O)C(=C)[C@@H]3CC1)=C\CC[C@@]1(C)O[C@@H]21 | – | – | – | 3.97 | 92.5
3 | C=C1C(=O)O[C@H]2[C@H]1CC/C(COC(=O)NCCCCNC(=O)OC/C1=C/CC[C@@]3(C)O[C@H]3[C@H]3OC(=O)C(=C)[C@@H]3CC1)=C\CC[C@@]1(C)O[C@@H]21 | – | 3.84 | 46.1 | – | –
